Measurements published in ChEMBL document CHEMBL5036308, “Chiral Alkyl Groups at Position 3(1') of Pyropheophorbide-a Specify Uptake and Retention by Tumor Cells and Are Essential for Effective Photodynamic Therapy” (J Med Chem, 2021).
Blank lines part the entries; values can stand above or below the compound they belong to. The source made the active and inactive calls. The calls are words filed in the database; no cut-off is given here.

How the values were obtained:
HNT1 = assay: Binding affinity to human HNT1 cell plasma membrane with CFSE-labeled HN-87 T-Fb assessed as drug retention at 1600 nM incubated for 24 hrs in presence of 10% fetal bovine serum measured after 24 hrs chase period by fluorescent microscopy; assay type: cell membranes
In short: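 HNT1 cells (p 72) co-cultured on collagen-1 with CFSE-stained HN-87 T-Fb fibroblasts (added to 24 h-old tumor cultures, grown 3–7 days to confluence). Treated 24 h with DMEM + 10% FBS and 1600 nM PS, chased 24 h in DMEM + 10% FBS, then fluorescence imaged under identical conditions.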

TEC1-2 = assay: Binding affinity to human TEC1-2 cell plasma membrane assessed as drug retention at 1600 nM incubated for 24 hrs in presence of 10% fetal bovine serum measured after 48 hrs chase period by fluorescent microscopy; assay type: cell membranes
[1] = Drug uptake in human HN-T1 cells assessed as drug internalization at 1600 nM incubated for 24 hrs in presence of 10% fetal bovine serum measured after 24 hrs chase period by fluorescent microscopy; assay type: ADME, cell-based; details: hnt1, 24 h, 1.6 µM
[2] = Drug uptake in human HN-143 T-EC cells assessed as drug retention at 1600 nM incubated for 24 hrs in presence of 10% fetal bovine serum measured after 72 hrs chase period by fluorescent microscopy imaging based analysis; assay type: ADME, cell-based; details: 1.6 µM
In short: (§1)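 Cells incubated 24 h in medium with 10% serum and 1600 nM PS, then chased in PS-free medium for up to 72 h with daily medium changes. Cellular PS was measured daily by fluorescence microscopy; net fluorescence intensity per full image frame was quantified in arbitrary units.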

[3] = Drug uptake in human HN-143-T-EC cells assessed as drug retention in mitochondria measured after 72 hrs chase period by fluorescent microscopy; assay type: ADME
[4] = Drug uptake in human HN-143 T-EC cells assessed as drug retention at 1600 nM incubated for 24 hrs in presence of 10% fetal bovine by fluorescent microscopy imaging based analysis; assay type: ADME, cell-based; details: 1.6 µM; in short: as §1
[5] = Drug uptake in human HN-143-T-EC cells assessed as drug retention in endoplasmic reticulum measured after 72 hrs by fluorescent microscopy; assay type: ADME, cell-based
[6] = Drug uptake in human HNT1 cells assessed as drug retention at 1600 nM incubated for 24 hrs in presence of 10% fetal bovine serum measured after 24 hrs chase period by fluorescent microscopy; assay type: ADME, cell-based; details: hnt1, 24 h, 1.6 µM
[7] = Drug uptake in human HN-85 T-EC cells assessed as drug retention at 1600 nM incubated for 24 hrs in presence of 10% fetal bovine serum measured after 24 hrs chase period by fluorescent microscopy; assay type: ADME, cell-based; details: 1.6 µM
HN-143 T-EC = assay: Binding affinity to human HN-143 T-EC cell membrane surface measured at 1600 nM incubated for 30 min; assay type: tissue-based
FaDu-124 = assay: Binding affinity to human FaDu-124 cell membrane surface measured at 1600 nM incubated for 30 mins at 0 degC; assay type: tissue-based
In short: (§2)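 FaDu-124 cells, 30 min on ice in serum-free DMEM with 1600 nM PS, then cell-associated fluorescence imaged. For diffusion into cells, cultures were then held 30 min at 37°C in fresh serum-free medium and imaged again.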

[8] = Drug uptake in human HN-143 T-EC cells assessed as slow release by measuring drug retention at 1600 nM incubated for 24 hrs in presence of 10% fetal bovine serum measured after 48 hrs chase period by fluorescent microscopy imaging based analysis; assay type: ADME, cell-based; details: 1.6 µM; in short: as §1
[9] = Drug uptake in human HN-143 T-EC cells assessed as drug retention at 1600 nM incubated for 24 hrs in presence of 10% fetal bovine serum measured after 48 hrs chase period by fluorescent microscopy imaging based analysis; assay type: ADME, cell-based; details: 1.6 µM; in short: as §1
[10] = Lipophilicity, logP of the compound; assay type: physicochemical; details: octanol/water
[11] = Drug uptake in tissue cultured human TEC1-2 cells assessed as drug retention at 1600 nM incubated for 24 hrs in presence of 10% fetal bovine serum measured after 24 hrs chase period by fluorescent microscopy; assay type: ADME, tissue-based; details: tec1-2, 24 h, 1.6 µM
[12] = Drug uptake in tissue cultured human TEC1-2 cells assessed as drug retention at 1600 nM incubated for 24 hrs in presence of 10% fetal bovine serum measured after 48 hrs chase period by fluorescent microscopy; assay type: ADME, tissue-based; details: tec1-2, 24 h, 1.6 µM
[13] = Photoreactivation in human TEC21 cells in presence of 10% fetal bovine serum under 665 nm light for 9 mins measured after 24 hrs by immune blot analysis; assay type: cell-based; details: tec-21, 24 h
In short: (§3)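 TEC-21 cells (p 8) treated 24 h in RPMI + 10% FBS with PS, imaged, chased 48 h in RPMI + 10% FBS, then irradiated 9 min with 665 nm light (6 mW/cm²). Cells were extracted immediately and immunoblotted for STAT3 crosslinking, EGFR and phospho-p38 MAPK.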

[14] = Photoreactivation in human TEC21 cells assessed as STAT3cross-linking in presence of 10% fetal bovine serum under 665 nm light for 9 mins measured after 24 hrs by immune blot analysis; assay type: cell-based; details: tec-21, 0.15 h; in short: as §3
[15] = Drug uptake in human FaDu-124 cell membrane assessed as drug internalization at 1600 nM incubated for 30 mins at 37 degC; assay type: ADME, cell-based; details: fadu-124, 0.5 h, 1.6 µM; in short: as §2

Structure (SMILES): CCCCC(C)OCc1c(C)c2cc3nc(c4c5[nH]c(cc6nc(cc1[nH]2)C(C)=C6CC)c(C)c5C(=O)C4)[C@@H](CCC(=O)OC)C3C (stereo partly specified)
Activity (HNT1): inactive
Activity (TEC1-2): inactive

Structure (SMILES): C=Cc1c(C)c2cc3nc(c4c5[nH]c(cc6nc(cc1[nH]2)C(C)=C6CC)c(C)c5C(=O)C4)[C@@H](CCC(=O)O)C3C (stereo partly specified)
Activity (FaDu-124): inactive

Structure (SMILES): CCCCOC(CCC)c1c(C)c2cc3nc(c4c5[nH]c(cc6nc(cc1[nH]2)C(C)=C6CC)c(C)c5C(=O)C4)[C@@H](CCC(=O)OC)C3C (stereo partly specified)
Drug uptake [2]: Active
Drug uptake [3]: Active
Drug uptake [5]: Active

Structure (SMILES): CCCCOC(CCC)c1c(C)c2cc3nc(c4c5[nH]c(cc6nc(cc1[nH]2)C(C)=C6CC)c(C)c5C(=O)C4)[C@@H](CCC(=O)O)C3C (stereo partly specified)
Drug uptake [2]: Active
Drug uptake [8]: Active
Drug uptake [3]: Active
Drug uptake [4]: Active
Drug uptake [9]: Active
Drug uptake [5]: Active
logP [10]: 6.56
Drug uptake [11]: Active
Drug uptake [12]: Active
Drug metabolism [13]: Metabolite_Detected
Activity [14]: 3.1%

Structure (SMILES): CCCCCCOCc1c(C)c2cc3nc(c4c5[nH]c(cc6nc(cc1[nH]2)C(C)=C6CC)c(C)c5C(=O)C4)[C@@H](CCC(=O)O)C3C (stereo partly specified)
Activity (HN-143 T-EC): Active

The next lines start with results.

Drug uptake [1]: Active
Structure (SMILES): CCCCc1c(C)c2cc3nc(c4c5[nH]c(cc6nc(cc1[nH]2)C(C)=C6CC)c(C)c5C(=O)C4)[C@@H](CCC(=O)OC)C3C (stereo partly specified)

Drug uptake [2]: Active
Drug uptake [3]: Active
Drug uptake [4]: Active
Drug uptake [5]: Active
Drug uptake [6]: Active
Drug uptake [7]: Not Active
Structure (SMILES): CCCCC(C)OC(C)c1c(C)c2cc3nc(c4c5[nH]c(cc6nc(cc1[nH]2)C(C)=C6CC)c(C)c5C(=O)C4)[C@@H](CCC(=O)O)C3C (stereo partly specified)
Activity (HN-143 T-EC): Active

Drug uptake [1]: Active
Structure (SMILES): CCCCc1c(C)c2cc3nc(c4c5[nH]c(cc6nc(cc1[nH]2)C(C)=C6CC)c(C)c5C(=O)C4)[C@@H](CCC(=O)O)C3C (stereo partly specified)

Drug uptake [2]: Active
Drug uptake [4]: Active
Drug uptake [15]: Active
Structure (SMILES): CCCCCCSC(C)c1c(C)c2cc3nc(c4c5[nH]c(cc6nc(cc1[nH]2)C(C)=C6CC)c(C)c5C(=O)C4)[C@@H](CCC(=O)O)C3C (stereo partly specified)
Activity (FaDu-124): Active
